TDP2 absorb = blocks human TDP2 phosphodiesterase activity. O95551. recombinant TDP2, T5PNP hydrolysis, p-nitrophenol absorbance 415 nm. inhibition, % at 12.8 µM. hit rate 0.34% among 370,000;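 active means inhibition above the mean of all tested compounds plus 3 SD, set per campaign, cut at about 25% in these data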;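 further: 0% = DMSO with enzyme and 100% = buffer with substrate but no TDP2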
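System – recombinant human TDP2 · Amount – 120 nM TDP2 per well · Buffer or medium – Mg2+-containing Tris-HCl buffer, pH 7.5 · Reagent – T5PNP substrate, 5 mM · Dosing – 12.8 µM single point, 1% DMSO · Incubation – 2 h at 37 °C · Measured by – epi absorbance · Read-out basis – percent inhibition · Benchmarks – high control without enzyme, low control DMSO plus TDP2 · Repeats – singlicate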
LEDGF integ inh = blocks HIV-1 LEDGF/p75-dependent DNA integration; TR-FRET IN-LEDGF/p75 DNA integration, Eu/Cy5; inhibition, % at 3.7 µM; hit rate 0.64% among 370,000;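 active means inhibition above the screen-wide mean plus 3 SD, cut at about 13% in these data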;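 further: signal is the Cy5 over europium emission ratio at 671 and 618 nm; 0% = plate median of compound wells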
Rin1 Abl inh = inhibitors of human Rin1-Abl protein interaction. inhibition, % at 7.35 µM. TR-FRET Rin1/Abl binding, biochemical. hit rate 0.4% among 360,000; in the data active means inhibition above about 5%, passing the limit was not always enough
UHRF1 MBD2 ctr = human UHRF1 methylated DNA binding inhibitors | Q96T88 | UHRF1 binding to methylated oligo, TR-FRET | inhibition, % at 4.4 µM | hit rate 0.75% among 370,000 | AID 687016; in the data active means inhibition above about 21%;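 further: UHRF1 SRA domain binding a hemimethylated CpG hairpin DNA probe; 0% = median of test compound wells and 100% = reference inhibitor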
MBD2 DNA inh = blocks human MBD2 binding to methylated DNA; TR-FRET, MBD2 binding to methylated oligonucleotide; Q9UBB5; AID 686964; inhibition, % at 4.4 µM; hit rate 0.31% among 370,000; in the data active means inhibition above about 13%
Target sequence (Q9UBB5 whole entry, looked up): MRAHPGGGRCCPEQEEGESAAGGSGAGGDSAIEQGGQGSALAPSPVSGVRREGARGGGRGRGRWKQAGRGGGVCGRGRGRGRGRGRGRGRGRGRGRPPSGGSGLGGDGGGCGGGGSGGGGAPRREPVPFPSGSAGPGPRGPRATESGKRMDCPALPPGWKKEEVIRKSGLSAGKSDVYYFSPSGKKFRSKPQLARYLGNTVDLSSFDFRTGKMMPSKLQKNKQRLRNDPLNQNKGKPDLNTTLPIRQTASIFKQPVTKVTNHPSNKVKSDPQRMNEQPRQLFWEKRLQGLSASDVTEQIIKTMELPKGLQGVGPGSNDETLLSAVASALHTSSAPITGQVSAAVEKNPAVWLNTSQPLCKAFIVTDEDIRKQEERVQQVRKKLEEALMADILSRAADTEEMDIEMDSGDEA
* hit, by the source's call. This is a sample that favours compounds with a hit; in the whole collection about 1.9% have one here.

What do the screens show for `CCOc1ccc(NC(=O)N2CCC(C(=O)c3ccc(F)cc3)CC2)cc1`?
TDP2 absorb: -10.6; LEDGF integ inh: -0.6; Rin1 Abl inh: 2.5; UHRF1 MBD2 ctr: 21.5*; MBD2 DNA inh: 7.7

What do the screens show for `CCCCOc1ccc(Nc2cc(Cl)ccc2C(=O)O)cn1`?
TDP2 absorb: 6.4; LEDGF integ inh: -3.4; Rin1 Abl inh: 3.0; UHRF1 MBD2 ctr: 21.7*; MBD2 DNA inh: 12.0

Results for CC(C)CNC(=O)C1CSCCS(=O)(=O)N1Cc1ccc(F)cc1 (configuration not stated) ?
TDP2 absorb: 4.8; LEDGF integ inh: 3.2; UHRF1 MBD2 ctr: -2.0; MBD2 DNA inh: -0.3

Results for COc1ccccc1NC(=O)CSc1nnc(CCC(=O)Nc2ccccc2F)n1C ?
TDP2 absorb: 5.2; LEDGF integ inh: -0.6; Rin1 Abl inh: -0.7; UHRF1 MBD2 ctr: 20.7*; MBD2 DNA inh: 3.5

What do the screens show for `CC(C)(C)c1ccc(C2C(C#N)=C(N)Oc3n[nH]c(-c4cccnc4)c32)cc1` (configuration not stated)?
TDP2 absorb: 36.4*; LEDGF integ inh: 0.3; Rin1 Abl inh: -1.7; UHRF1 MBD2 ctr: -8.7; MBD2 DNA inh: 0.0

How did CCN(C[C@H]1N[C@@](C)(C(=O)OC)[C@H]2C(=O)N(C)C(=O)[C@@H]12)C(=O)Nc1ccc(F)cc1 do in these assays?
TDP2 absorb: -4.1; LEDGF integ inh: -3.2; Rin1 Abl inh: -2.9; UHRF1 MBD2 ctr: 19.5; MBD2 DNA inh: 2.2

Results for CC(C)NC(=O)c1c(CSc2ccccc2)noc1C(=O)NCc1ccccc1 ?
TDP2 absorb: -3.4; LEDGF integ inh: 0.8; Rin1 Abl inh: 3.7; UHRF1 MBD2 ctr: 22.2*; MBD2 DNA inh: -2.1

How did Cc1ccc2c(c1)C1CS(=O)(=O)N(CCc3ccccc3)CN1C2 (configuration not stated) do in these assays?
TDP2 absorb: 5.0; LEDGF integ inh: -3.6; UHRF1 MBD2 ctr: -1.9; MBD2 DNA inh: 4.5

Results for Cc1cc(=O)oc2cc(NC(=O)COc3cccc(C(F)(F)F)c3)ccc12 ?
TDP2 absorb: 2.8; LEDGF integ inh: 4.3; Rin1 Abl inh: 3.4; UHRF1 MBD2 ctr: 55.5*; MBD2 DNA inh: 7.1

How did CCCOc1ccc(-c2cc(C(C)=O)c3n(c2=O)CCC3)cc1 do in these assays?
TDP2 absorb: -4.0; LEDGF integ inh: 0.6; UHRF1 MBD2 ctr: -0.9; MBD2 DNA inh: -2.1

Results for O=C(CN(Cc1ccccc1)S(=O)(=O)c1ccc(F)cc1)NCCC1=CCCCC1 ?
TDP2 absorb: -12.2; LEDGF integ inh: 3.5; Rin1 Abl inh: 2.8; UHRF1 MBD2 ctr: 4.2; MBD2 DNA inh: 2.3

Results for CCC(CO)Oc1cc(NCc2ccccc2)c2ncn(C(C)C)c2c1 (configuration not stated) ?
TDP2 absorb: 2.6; LEDGF integ inh: 0.8; Rin1 Abl inh: 0.9; UHRF1 MBD2 ctr: -2.6; MBD2 DNA inh: -7.2

Results for COc1ccc(CCNCC2C(Oc3ccc(Cl)cc3)C(=O)N2c2ccccc2C)cc1OC (configuration not stated) ?
TDP2 absorb: -2.4; LEDGF integ inh: -4.1; Rin1 Abl inh: 3.6; UHRF1 MBD2 ctr: 23.4*; MBD2 DNA inh: 9.6

Results for CC(=O)c1ccc(-n2c(-c3cc(-c4ccco4)[nH]n3)n[nH]c2=S)cc1 ?
TDP2 absorb: -1.7; LEDGF integ inh: 3.9; Rin1 Abl inh: 1.4; UHRF1 MBD2 ctr: -0.4; MBD2 DNA inh: -3.3

What do the screens show for `C/C(=N\Nc1ccc(Cl)c(C(=O)O)c1)c1cc2ccccc2o1`?
TDP2 absorb: -5.3; LEDGF integ inh: -2.5; Rin1 Abl inh: 0.4; UHRF1 MBD2 ctr: 30.9*; MBD2 DNA inh: -3.1

How did Cc1nc(S/C(=C\c2ccc(OCc3ccccc3Cl)cc2)C(=O)O)n[nH]1 do in these assays?
TDP2 absorb: -0.2; LEDGF integ inh: 1.7; Rin1 Abl inh: -0.1; UHRF1 MBD2 ctr: -1.2; MBD2 DNA inh: 0.8

What do the screens show for `CC1=CC(C)(C)N2C(=O)C3(C(C#N)=C(N)OC4=C3C(=O)CC(C)(C)C4)c3cccc1c32` (configuration not stated)?
TDP2 absorb: -1.1; LEDGF integ inh: 1.1; UHRF1 MBD2 ctr: 20.8*; MBD2 DNA inh: 12.3

Results for COc1cc(Cl)c(C)cc1NC(=O)c1ccc(S(C)(=O)=O)cc1 ?
TDP2 absorb: -4.2; LEDGF integ inh: 1.2; Rin1 Abl inh: -1.8; UHRF1 MBD2 ctr: 23.8*; MBD2 DNA inh: 7.1

What do the screens show for `O=C1NN(c2ccccc2)C(=O)/C1=C/c1ccc(-c2ccc(Cl)c(C(=O)O)c2)o1`?
TDP2 absorb: -7.1; LEDGF integ inh: 4.7; Rin1 Abl inh: 2.5; UHRF1 MBD2 ctr: 22.9*; MBD2 DNA inh: 0.3

How did Cc1ccccc1C(=O)NC1CCCCN(Cc2cccc(Cl)c2)C1=O (configuration not stated) do in these assays?
TDP2 absorb: 3.9; LEDGF integ inh: -0.4; UHRF1 MBD2 ctr: 1.4; MBD2 DNA inh: 5.2

Results for Cc1cc(C)c2c(c1)NC(C(=O)O)C1CC=CC21 (configuration not stated) ?
TDP2 absorb: 7.5; LEDGF integ inh: 31.2*; Rin1 Abl inh: 0.5; UHRF1 MBD2 ctr: 39.2*; MBD2 DNA inh: 15.5*

Results for Cc1c(C)n(Cc2ccc(-c3ccccc3C(=O)O)cc2)c2ccc(C(=O)N[C@@H](C)c3ccc([N+](=O)[O-])cc3)cc12 ?
TDP2 absorb: 3.2; LEDGF integ inh: 0.8; UHRF1 MBD2 ctr: 0.9; MBD2 DNA inh: 6.9

What do the screens show for `Cc1ccc(S(=O)(=O)N2CCN(C(C)C(=O)N3CCCc4ccccc43)CC2)cc1` (configuration not stated)?
TDP2 absorb: -0.3; LEDGF integ inh: 0.3; Rin1 Abl inh: -1.9; UHRF1 MBD2 ctr: 26.8*; MBD2 DNA inh: 1.3

How did COC(=O)[C@@H](CC(C)C)CP(=O)(OC)[C@@H](C)NC(=O)OCc1ccccc1 (some centres not stated) do in these assays?
TDP2 absorb: -0.8; LEDGF integ inh: 0.4; UHRF1 MBD2 ctr: 0.1; MBD2 DNA inh: -1.4

What do the screens show for `O=[N+]([O-])c1ccccc1S(=O)(=O)N1CCSCC1`?
TDP2 absorb: 9.0; LEDGF integ inh: 1.7; Rin1 Abl inh: 2.5; UHRF1 MBD2 ctr: 66.0*; MBD2 DNA inh: 0.7

Results for Cc1cc(NC(=O)CSc2nc(-c3ccccc3Cl)nc3c2c(=O)n(C)c(=O)n3C)no1 ?
TDP2 absorb: -5.9; LEDGF integ inh: 2.2; Rin1 Abl inh: 6.8; UHRF1 MBD2 ctr: 23.4*; MBD2 DNA inh: 7.3

How did CC1CN(C(=O)c2cc3c(=O)n4ccccc4nc3n2C)CC(C)O1 (configuration not stated) do in these assays?
TDP2 absorb: 7.0; LEDGF integ inh: -1.6; Rin1 Abl inh: 0.1; UHRF1 MBD2 ctr: 26.6*; MBD2 DNA inh: 0.0

What do the screens show for `CN1CCCc2cc(C=O)ccc21`?
TDP2 absorb: 3.9; LEDGF integ inh: 1.3; Rin1 Abl inh: -0.9; UHRF1 MBD2 ctr: -2.2; MBD2 DNA inh: -7.3

How did Cc1ccc(N2C(=O)CC(Sc3ncn[nH]3)C2=O)cc1C (configuration not stated) do in these assays?
TDP2 absorb: -4.4; LEDGF integ inh: 3.0; Rin1 Abl inh: -3.5; UHRF1 MBD2 ctr: 22.3*; MBD2 DNA inh: 1.4

Screening results deposited in PubChem BioAssay by The Scripps Research Institute Molecular Screening Center.
